# Published values of several laboratories.
# Target: Inhibitor of nuclear factor kappa-B kinase subunit alpha (CHUK, Homo sapiens, UniProt O15111)
# Residues used in one study (O15111 1-745): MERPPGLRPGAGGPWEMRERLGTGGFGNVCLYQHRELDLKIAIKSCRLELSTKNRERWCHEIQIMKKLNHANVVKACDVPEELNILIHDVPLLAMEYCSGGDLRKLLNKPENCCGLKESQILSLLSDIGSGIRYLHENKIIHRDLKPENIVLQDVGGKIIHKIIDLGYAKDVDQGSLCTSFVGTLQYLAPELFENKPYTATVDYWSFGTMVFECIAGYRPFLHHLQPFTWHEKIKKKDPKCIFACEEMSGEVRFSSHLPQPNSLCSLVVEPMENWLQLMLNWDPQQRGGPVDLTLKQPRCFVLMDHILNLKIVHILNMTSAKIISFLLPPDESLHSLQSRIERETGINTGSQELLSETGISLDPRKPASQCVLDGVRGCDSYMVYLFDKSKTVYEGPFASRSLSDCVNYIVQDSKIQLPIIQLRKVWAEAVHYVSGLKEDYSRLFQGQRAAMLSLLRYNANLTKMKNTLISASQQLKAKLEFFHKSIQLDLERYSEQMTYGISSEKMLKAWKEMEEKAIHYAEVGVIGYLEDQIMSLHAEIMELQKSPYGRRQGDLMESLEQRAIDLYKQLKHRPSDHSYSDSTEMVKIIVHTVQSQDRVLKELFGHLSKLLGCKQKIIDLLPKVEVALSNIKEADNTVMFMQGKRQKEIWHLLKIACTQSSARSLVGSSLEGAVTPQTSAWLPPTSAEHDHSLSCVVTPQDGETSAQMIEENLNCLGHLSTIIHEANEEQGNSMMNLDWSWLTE
SMILES,observed,action,method,tested at,quantity,result
COc1ccc2oc(-c3ccc4nc(N)oc4c3)c/c(=N\c3ccccc3NC(=O)CCN)c2c1,binding,,,1 µM,remaining binding,94%
C#Cc1cnc(Nc2ccnc(CO)c2)nc1Nc1ccccc1S(C)(=O)=NC#N (centres unmarked),cell-free assay,,,1 µM,remaining signal,100%
CCCCC(=O)Nc1ccc(-c2ccc3ncn(CCC)c(=O)c3c2)cn1,binding,,competition with immobilised ligand,0.5 µM,remaining binding,100%
COc1ccc2[nH]c3c4[nH]c5ccc(OC)cc5c4c4c(c3c2c1)C(=O)NC4=O,binding,,,1 µM,remaining binding,89%
C=CC(=O)N1CCC[C@@H](n2nc(-c3ccc(Oc4ccccc4)cc3)c3c(N)ncnc32)C1,enzyme activity,inhibitor,,1 µM,inhibition,16%
N#Cc1ccc(NC(=O)Nc2ccccc2)cc1,cell-free assay,,competition with immobilised ligand,25 µM,remaining binding,85%
C[C@H]1CC[C@H](n2c3cnccc3c3cnc(Nc4ccc5c(n4)CCN(C(=O)CO)C5)nc32)CC1,cell-free assay,,,1 µM,remaining signal,76%
C=CC(=O)N1CCC([C@@H]2CCNc3c(C(N)=O)c(-c4ccc(Oc5ccccc5)cc4)nn32)CC1,enzyme activity,inhibitor,,1 µM,inhibition,0%
